Data reported in ChEMBL document CHEMBL3272283, “Contraceptive agents from cycloaddition reactions of diarylcyclopropenones and diarylthiirene 1, 1-dioxides” (J Med Chem, 1976).
The source made the active and inactive calls. No cut-off for these calls is given here.

Key:
[1] = system: Rattus norvegicus; experiment: Antifertility activity in 1 to 9 days pregnancy Charles River CD rat assessed as reduction in number of viable fetuses at 25 mg/kg, po; type: functional
Method in brief: (§1)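 Adult females (rats: Charles River CD; hamsters: Lakeview LAK/LVG-SVR) kept under reversed light (dark 6 a.m.-6 p.m.). Caged with proven-fertile males at 9:00 a.m.; plug or vaginal sperm at 3:00 p.m. marked day 0. Oral dosing generally days 1-9, groups of five; killed day 11. Living fetuses, resorptions and implantation sites counted against controls. Score by % fewer viable fetuses: A <24%, +1 25-49%, +2 50-74%, +3 75-99%, +4 none living.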

[2] = system: Rattus norvegicus; experiment: Antifertility activity in 1 to 9 days pregnancy Charles River CD rat assessed as reduction in number of viable fetuses at 5 mg/kg, po; type: functional; method in brief: as §1
[3] = system: Hamster; experiment: Antifertility activity in 1 to 9 days pregnancy hamster assessed as reduction in number of viable fetuses at 50 mg/kg, po; type: functional, Cricetinae; method in brief: as §1
[4] = system: Rattus norvegicus; experiment: Antifertility activity in 1 to 9 days pregnancy Charles River CD rat assessed as abortion of implanted embryos at 25 mg/kg, po qd for 9 days; type: functional, organism-based; parameters: dose 25 mg/kg; method in brief: as §1
[5] = species: Oryctolagus cuniculus; experiment: Estrogenic activity in immature rabbit uterus assessed as Clauberg progestational response; type: functional, tissue-based
[6] = system: Hamster; experiment: Antifertility activity in 1 to 9 days pregnancy hamster assessed as reduction in number of viable fetuses at 10 mg/kg, po; type: functional, Cricetinae; method in brief: as §1
[7] = species: Rattus norvegicus; experiment: Estrogenic activity in immature rat; type: functional, organism-based
[8] = species: Rattus norvegicus; experiment: Estrogenic activity in adult ovariectomized rat; type: functional, organism-based
[9] = species: Rattus norvegicus; experiment: Estrogenic activity in immature rat assessed as induction of vaginal opening; type: functional, organism-based
[10] = species: Rattus norvegicus; experiment: Estrogenic activity in rat assessed as increase of uterine weight; type: functional, organism-based
[11] = species: Rattus norvegicus; experiment: Estrogenic activity in adult ovariectomized rat assessed as induction of vaginal opening and cornification; type: functional, organism-based
[12] = species: Canis familiaris; experiment: Effect on mating behavior in spayed dog; settings: Canis lupus familiaris
[13] = system: Hamster; experiment: Uterotrophic activity in hamster; type: functional, organism-based; settings: Cricetinae; Uterus
[14] = system: Rhesus monkey; experiment: Toxicity in rhesus monkey up to 800 mg/kg, po; type: organism-based, Macaca mulatta; parameters: dose 800 mg/kg, route oral; settings: in vivo
[15] = species: Rattus norvegicus; experiment: Estrogenic activity in adult ovariectomized rat assessed as induction of uterine growth; type: functional, organism-based
[16] = system: Rattus norvegicus; experiment: Antideciduomal activity in pseudopregnant rat administered once in weekly; type: functional, organism-based
[17] = species: Rattus norvegicus; experiment: Antiestrogenic activity in rat; type: functional, organism-based
[18] = system: Rattus norvegicus; experiment: Antifertility activity in 1 to 9 days pregnancy Charles River CD rat assessed as reduction in number of viable fetuses at 50 mg/kg, po; type: functional; method in brief: as §1

SMILES: O=S1(=O)C(c2ccc(Cl)cc2)=C1c1ccc(Cl)cc1
- Activity [1]: inactive

SMILES: O=C1C(c2ccccc2)=C(c2ccccc2)C2CCc3ccccc3[C@@]12N1CCCC1 (some centres not stated)
- Activity [1]: 50%

SMILES: O=C1C(c2ccccc2)=C(c2ccccc2)[C@H]2C3CCC(C3)[C@@]12N1CCOCC1 (relative stereo)
- Activity [1]: 0%

SMILES: O=C1C(c2ccc(Cl)cc2)=C(c2ccc(Cl)cc2)[C@H]2C3CCC(C3)[C@@]12N1CCCC1 (relative stereo)
- Activity [1]: 0%

SMILES: O=C1C(c2cccs2)=C(c2cccs2)C2C3CCC(C3)[C@@]12N1CCCCC1 (some centres not stated)
- Activity [1]: 0%

SMILES: O=S1(=O)C(c2ccc(Cl)cc2)=C(c2ccc(Cl)cc2)C2C3CCC(C3)[C@]21N1CCCC1 (some centres not stated)
- Activity [1]: 0%

SMILES: O=C(/C(=C(\C1=Cc2ccccc2CC1)c1ccccc1)c1ccccc1)N1CCCCC1
- Activity [1]: 100%

SMILES: O=C(/C(=C(\C1=CC2CCC1CC2)c1ccccc1)c1ccccc1)N1CCCCC1
- Activity [1]: 0%

SMILES: O=C(/C(=C(\C1=CC2CCC(C1)C2)c1ccccc1)c1ccccc1)N1CCCCC1 (configuration not stated)
- Activity [1]: 0%

SMILES: CC(C)=C/C(=C(\C(=O)N1CCCC1)c1ccccc1)c1ccccc1
- Activity [2]: inactive
- Activity [1]: 100%

SMILES: O=C1C(c2ccccc2)=C(c2ccccc2)C2C3CC(C[C@]12N1CCCC1)c1ccccc13 (some centres not stated)
- Activity [3]: 25%
- Activity [4]: Active
- Activity [1]: 100%

SMILES: O=S1(=O)C(c2ccccc2)=C(c2ccccc2)C2C3CCC(C3)[C@]21N1CCCC1 (some centres not stated)
- Activity [1]: 75%

SMILES: CC1=C(/C(=C(\C(=O)N2CCCC2)c2ccccc2)c2ccccc2)C2CCC1C2 (configuration not stated)
- Activity [1]: 0%

SMILES: O=C1C(c2ccccc2)=C(c2ccccc2)[C@H]2C3CCC(C3)[C@@]12N1CCCCC1 (relative stereo)
- Activity [5]: inactive
- Activity [6]: 25%
- Activity [3]: 100%
- Activity [7]: Active
- Activity [4]: Active
- Activity [8]: Active
- Activity [9]: Active
- Activity [10]: Active
- Activity [11]: Active
- Activity [12]: inactive
- Activity [13]: Active
- Activity [14]: Non-toxic
- Activity [15]: Active
- Activity [16]: Active
- Activity [1]: 100%
- Activity [17]: inactive

SMILES: O=C1C(c2ccc(Cl)cc2)=C(c2ccc(Cl)cc2)[C@H]2C3CCC(C3)[C@@]12N1CCCCC1 (relative stereo)
- Activity [1]: 0%

SMILES: O=C1C(c2ccccc2)=C(c2ccccc2)[C@H]2C3CCC(C3)[C@@]12N1CCCC1 (relative stereo)
- Activity [3]: 0%
- Activity [4]: Active
- Activity [1]: 100%

SMILES: O=C1C(c2ccccc2)C(c2ccccc2)C2C3CCC(C3)[C@@]12N1CCCC1 (some centres not stated)
- Activity [1]: 25%

SMILES: O=C1C(c2ccccc2)=C(c2ccccc2)C2C3CC(C4C=CCC43)[C@@]12N1CCCC1 (some centres not stated)
- Activity [1]: 0%

SMILES: O=C1C(c2ccccc2)=C(c2ccccc2)C2C3CCC(CC3)[C@@]12N1CCCCC1 (some centres not stated)
- Activity [4]: Active
- Activity [1]: 100%

SMILES: O=C(/C(=C(\C1=CCCCc2ccccc21)c1ccccc1)c1ccccc1)N1CCCC1
- Activity [1]: 0%

SMILES: O=c1c(-c2ccccc2)c1-c1ccccc1
- Activity [1]: inactive

SMILES: COc1ccc(C2=C(c3ccc(OC)cc3)[C@H]3C4CCC(C4)[C@@]3(N3CCCC3)C2=O)cc1 (relative stereo)
- Activity [1]: 0%

SMILES: O=C(/C(=C(\C1=CCCc2ccccc21)c1ccccc1)c1ccccc1)N1CCCC1
- Activity [1]: 0%

SMILES: C[C@@]12C(c3ccccc3)=C(c3ccccc3)C(=O)[C@]1(N1CCCC1)C1CCC2C1 (relative stereo)
- Activity [2]: 0%

SMILES: O=C1C(c2ccccc2)=C(c2ccccc2)C2CC3CCC(C3)[C@@]12N1CCCC1 (some centres not stated)
- Activity [1]: 0%

SMILES: O=S1(=O)C(c2ccccc2)=C1c1ccccc1
- Activity [1]: inactive

SMILES: O=C1C(c2ccccc2)=C(c2ccccc2)C2C3CCC(C3)C[C@@]12N1CCCCC1 (some centres not stated)
- Activity [4]: Active
- Activity [1]: 100%

SMILES: O=C(/C(=C(\C=C1/CC=CCC1)c1ccccc1)c1ccccc1)N1CCCC1
- Activity [1]: 0%

SMILES: O=C1C(c2ccccc2)=C(c2ccccc2)[C@H]2C3CCC(C3)[C@@]12N1CCCCCC1 (relative stereo)
- Activity [3]: 0%
- Activity [4]: Active
- Activity [1]: 100%

SMILES: CN1CCN([C@]23C(=O)C(c4ccccc4)=C(c4ccccc4)[C@H]2C2CCC3C2)CC1 (relative stereo)
- Activity [2]: 75%
- Activity [4]: Active

SMILES: COc1ccc(-c2c(-c3ccc(OC)cc3)c2=O)cc1
- Activity [1]: inactive

SMILES: O=C(/C(=C(\C1=Cc2ccccc2CC1)c1ccccc1)c1ccccc1)N1CCCC1
- Activity [2]: inactive
- Activity [18]: 100%

SMILES: O=C(/C(=C(\C=C1CCCCC1)c1ccccc1)c1ccccc1)N1CCCC1
- Activity [1]: 0%

SMILES: O=c1c(-c2ccc(Cl)cc2)c1-c1ccc(Cl)cc1
- Activity [1]: inactive

SMILES: CN(C)[C@]12C(=O)C(c3ccccc3)=C(c3ccccc3)[C@H]1C1CCC2C1 (relative stereo)
- Activity [1]: 0%

SMILES: O=S1(=O)C(c2ccccc2)=C(c2ccccc2)C2C3CCC(C3)[C@]21N1CCCCC1 (some centres not stated)
- Activity [1]: 100%
